# Compounds with a hit are over-represented: about 2.9% of the library has one in this group of screens.
# HIV Env fusion – HIV envelope-mediated fusion inhibition. HeLa-JRFL Env/CEM21 cell fusion, luciferase. inhibition, % at 12.3 µM. actives 1.1% (n = 360,000);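 active = mean replicate inhibition score of at least 50 and every replicate individually at or above 50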;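 also: 0% = plate neutral controls and 100% = maraviroc near 300 nM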
# Cneo AK release – Cryptococcus neoformans lysis via adenylate kinase release | actives 0.2% (n = 360,000) | C. neoformans lysis, adenylate kinase release luminescence, 4 h; normalised: neutral wells 0, clomiphene wells 100 | lysis activity, % at 15 µM;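 active = mean lysis activity across replicates of at least 80%, whatever share of replicates individually reach that level; inactive = mean lysis activity below 80%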
#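 Signal: Adenylate kinase release luminescence | Assay system: Log-phase Cryptococcus neoformans yeast cells | Input: Cells at 5 × 10^6 per mL | Buffer or medium: Fresh YPD growth medium | Compound: Single dose | Schedule: Static 4 h at 37 °C with compound, 1 h detection | Controls: Clomiphene | Read-out: Luminescence rise reflecting yeast cell lysis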
# dFosB act – enhances mouse delta FosB homodimer DNA binding. purified delta FosB, TAMRA-CDK5 oligo fluorescence polarization; percent of positive-control signal above neutral wells. AID 493131. actives 0.99% (n = 340,000). activation, % at 25 µM;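 active = mean activation above about 17%, with every replicate also reaching it, limit read from the data, passing the limit was not always enough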
# CDK5 inh – CDK5/p35 (human) kinase inhibition; Q00535+Q15078; Recombinant CDK5/p35, ADP-Glo luminescence, 60 min; inhibition, % at 10 µM; actives 0.01% (n = 330,000);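 active = highest replicate inhibition of at least 50% and at least 75% of replicates reaching 50%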;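 also: plate controls were DMSO neutral control for no effect and GW8510 at 10 µM for full effect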
# PAX8 inh HTS – inhibitors of PAX8 transcriptional activity in RMG-I cells; RMG-I TPO-luciferase reporter, SteadyGlo, 24 h; inhibition, % at 12.6 µM; actives 1.2% (n = 360,000); AID 652154;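 active = mean replicate inhibition at least 60% with every replicate also reaching 60%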;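 also: luciferase light reporting Pax8 driven TPO promoter activity; plate controls were median of neutral control wells for no effect and mitoxantrone controls for full effect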
# GSIS activator – primary screen for activators of insulin secretion dependent on glucose, INS-1E cells, GLuc reporter luminescence | activation, % at 16.6 µM | actives 0.61% (n = 370,000) | INS-1E GLuc reporter insulin secretion, 2-3 h;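 active = lowest replicate activation of at least 40%, so every replicate reaches that level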;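 also: 0% = median of neutral control wells and 100% = median of IBMX positive control wells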
# The depositor's hits bear a star; · = no result shown; ! = not active in a repeat; [ ] = dose if it differs, or a comment.
SMILES,HIV Env fusion,Cneo AK release,dFosB act,CDK5 inh,PAX8 inh HTS,GSIS activator
CCCCN(C(=O)c1cc(S(=O)(=O)N2CCCCC2)ccc1Cl)c1c(N)n(CC(C)C)c(=O)[nH]c1=O,-36,1,-9,0,-3,2
C[C@@H]1CCCCO[C@H](CN(C)C(=O)Nc2ccc(C(F)(F)F)cc2)[C@@H](C)CN([C@H](C)CO)C(=O)c2cc(NS(=O)(=O)c3cccs3)ccc2O1,-7[16.7 µM],-1,·,·,3,-2
C[C@@H]1CCCCO[C@H](CN(C)C(=O)c2ccccc2)[C@@H](C)CN([C@H](C)CO)C(=O)c2cc(NS(C)(=O)=O)ccc2O1,-4[16.7 µM],0,·,·,-6,25
CC(C)C[C@H](CO)N(Cc1ccccc1)S(=O)(=O)N(Cc1ccccc1)[C@@H](CO)CC(C)C,109*,-1,3,0,42,-57
CC(C)CC#Cc1ccc2c(c1)O[C@@H](CN(C)S(=O)(=O)c1cccc(F)c1)[C@@H](C)CN([C@H](C)CO)S2(=O)=O,68*[16.7 µM],-1,·,·,·,-15
O=[N+]([O-])c1ccc(O)c(/C=N/NC(=S)Nc2ccc(Cl)cc2Cl)c1,31,-2,5,-1,20,·
O=C(O)CCCN1C(=O)/C(=C\C(Cl)=C\c2ccccc2)SC1=S,-104,-1,-12,0,115*,-21
CCOC(=O)CCNC(=O)N1CCCC(C(=O)c2cccc(OC(C)C)c2)C1 (stereo not given),-17,0,-10,1,-1,48*
C[C@@H]1CN([C@H](C)CO)C(=O)CCCn2cc(nn2)CO[C@H]1CN(C)S(=O)(=O)c1cccs1,20,-1,·,·,4,41*!
CC(C)CNc1ncnc2c1ncn2[C@H]1CN(Cc2ccco2)C[C@@H](CO)O1,6,0,·,·,84*,15
CO[C@H]1CN(C)C(=O)c2ccc(NC(=O)Nc3ccc4c(c3)OCO4)cc2OC[C@@H](C)NC[C@@H]1C,-12[16.7 µM],3,·,·,-59,-2
CCc1cc2c(COC(=O)c3cccc(S(C)(=O)=O)c3)cc(=O)oc2cc1O,-5,3,-12,-1,3,50*
O=[N+]([O-])c1ccc(C2CCCC/C2=N\OCc2cccc(F)c2)c([N+](=O)[O-])c1 (stereo not given),85*,1,-4,2,·,·
COc1ccccc1OCC(=O)/C=C1/N(C)c2ccccc2C1(C)C,0,·,-6,-9,12,-29
COc1ccc(C(=O)NCC(=O)OCC(=O)Nc2sccc2C#N)cc1OC,-11,·,-6,-3,-27,51*
CCn1c2c(c3cc(OCC(C)C)ccc31)CCCC2=O,·,-3,1,1,·,-28
C[C@@H]1CN([C@@H](C)CO)C(=O)c2cc(NC(=O)CCC(F)(F)F)ccc2O[C@H]1CN(C)Cc1ccncc1,4[16.7 µM],-5,·,·,-16,4
CO[C@H]1CN(C)C(=O)c2cc(NS(=O)(=O)c3cccc(F)c3)ccc2OC[C@H](C)N(Cc2cc(F)ccc2F)C[C@@H]1C,·,1,·,·,·,-10
Cc1cc(Sc2nnc(N)s2)c2ccccc2n1,53,·,2,1,90*,0
CC(C)(C)c1ccc(-c2cc(NC(=O)Cc3c[nH]c4ccccc34)ccc2Nc2cccnc2)cc1,74*,·,·,·,34,57*
CC1CN(c2ccc([N+](=O)[O-])c(NCCOc3ccc(Cl)cc3)c2)CC(C)N1 (stereo not given),-10,-1,37*,2,3,-34
O=C(C[C@H]1CC[C@H](NC(=O)C2CC2)[C@@H](CO)O1)Nc1ccccc1,·,-1,·,·,·,-1
CO[C@H]1CC[C@@H]2CCOc3c(C#N)cccc3C(=O)N(C)C[C@@H](OC)[C@@H](C)C(=O)N(C)C[C@@H]1O2,11[16.7 µM],85*,·,·,-25,8
COc1ccc(S(=O)(=O)Nc2ccc3c(c2)CC(=O)N([C@H](C)CO)C[C@@H](C)[C@@H](CN(C)S(=O)(=O)c2ccc(Cl)cc2)O3)cc1,10[16.7 µM],0,·,·,3,4
C[C@@H]1CNC(=O)c2c(C(=O)N3CCN(c4ccccc4)CC3)ncn21,89*,·,·,·,13,-17
Cc1cc(N/N=C/c2cccc(F)c2)nc(NCc2ccccc2)n1,6,·,33*,1,-12,6
C[C@H](CO)N1C[C@H](C)[C@H](CN(C)C(=O)Nc2ccc(C(F)(F)F)cc2)OCCCC[C@H](C)Oc2ccc(NC(=O)c3ccccc3)cc2C1=O,-14[16.7 µM],1,·,·,3,-7
C[C@@H]1CN([C@@H](C)CO)C(=O)c2cccc(NC(=O)Nc3ccc(C(F)(F)F)cc3)c2O[C@H]1CN(C)Cc1ccc(Oc2ccccc2)cc1,69*[16.7 µM],-1,·,·,·,2
COC(=O)C1=C(C(=O)OC)[C@]2([C@H]3CC=CCN[C@@H](Cc4ccccc4)C(=O)N3Cc3ccccc3)C=C[C@H]1O2,58*,2,0,2,47,-1
C[C@@H]1CN([C@H](C)CO)C(=O)c2cc(NC(=O)Nc3ccc4c(c3)OCO4)ccc2O[C@@H]1CN(C)Cc1ccc(C(=O)O)cc1,·,0,·,·,·,-7
